Measured values reported in ChEMBL document CHEMBL1131066, “2-Substituted aminopyrido[2,3-d]pyrimidin-7(8H)-ones. structure-activity relationships against selected tyrosine kinases and in vitro and in vivo anticancer activity” (J Med Chem, 1998).

Experiments:
C6 glioma = assay: Difference in days for treated (T) and control (C) C6 glioma tumors to reach 750 mg in mice at 5 mg/kg peroral dose, days 1-15 administration; conditions: route oral
A-431 [1] = assay: Net reduction in tumor burden between first and last treatments in A431 cell tumors in mice at 20 mg/kg peroral dose, days 7-21 administration; format: functional; conditions: route oral
In short: (§1)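 NCr nu/nu nude mice (18–22 g, 6–8 per group, randomized) had tumor fragments, kept by serial passage in nude mice, implanted in the right axilla on day 0. Mice were dosed by average cage weight on the listed days, over a range from toxic to ineffective doses. Vehicle was 50 mM sodium lactate pH 4.0 or 0.5% methyl cellulose suspension. Net log cell kill was taken between first and last treatments.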

COLO 205 [2] = assay: Net reduction in tumor burden between first and last treatments of COLO 205 cell tumors in mice at 10 mg/kg peroral dose, days 14-28 administration; format: functional; conditions: route oral
In short: as §1

Mus musculus [3] = assay: Net reduction in tumor burden between first and last treatments in PDGF-transfected fibroblast cells in mice at 9.5 mg/kg peroral dose, days 1-15 administration; conditions: route oral
C6 [4] = assay: Weight change of C6 glioma cell tumor in mice at 10 mg/kg peroral dose, days 1-15 administration; format: functional, organism-based; design: dose 10 mg/kg
In short: (§2)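 Tumor-bearing nude mice (NCr nu/nu, 18–22 g, 6–8 per group) were implanted in the right axilla with tumor fragments on day 0 and dosed by average cage weight. Vehicle was 50 mM sodium lactate pH 4.0, or 0.5% methyl cellulose suspension; cisplatin was given in saline. Host body weight change is given as the maximum treatment-related weight loss.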

A-431 [5] = assay: Difference in days for treated (T) and control (C) A431 cell tumors to reach 750 mg in mice at 20 mg/kg peroral dose, days 7-21 administration; format: functional; conditions: route oral
In short: (§3)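 Nude mice (NCr nu/nu), 18–22 g, 6–8 per group, randomized and implanted with serially passaged tumor fragments in the right axilla on day 0. Dosed by average cage weight. Vehicle was 50 mM sodium lactate buffer, pH 4.0, or a 0.5% methyl cellulose suspension for one compound. Cisplatin was given in saline. T − C is the difference in days for treated and control tumors to reach 750 mg.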

C6 [6] = assay: Net reduction in tumor burden between first and last treatments of C6 glioma cell tumors in mice at 10 mg/kg peroral dose, days 1-15 administration; format: functional; conditions: route oral
In short: as §1

C6 [7] = assay: Weight change of C6 glioma tumor cells in mice at 5 mg/kg peroral dose, days 1-15 administration; format: functional, Mus musculus; conditions: route oral
In short: as §2

NIH3T3 [8] = assay: Growth of NIH3T3 cell colonies in soft agar with continuous treatment; format: functional, cell-based; conditions: Mus musculus
In short: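 Soft agar cloning used PDGF-B-transfected NIH3T3 (NIH3T3/PDGF) cells. Cells were exposed 3 days to a concentration series, then plated in soft agar with the matching compound concentration kept present. Colonies were stained and counted after two weeks. IC50; mean of two experiments, each in duplicate.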

C6 [9] = assay: Net reduction in tumor burden between first and last treatments of C6 glioma cell tumors in mice at 5 mg/kg peroral dose, days 1-15 administration; format: functional; conditions: route oral
In short: as §1

Mus musculus [10] = assay: Weight change of PDGF-transfected fibroblast cells in mice at 15 mg/kg peroral dose, days 1-15 administration; format: functional; conditions: route oral
In short: (§4)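 Nude mice (NCr nu/nu, 18–22 g, 6–8 per group) were randomized and implanted with serially passaged tumor fragments in the right axilla on day 0. Oral dosing was based on average cage weight, on the days stated, over a dose range from toxic to ineffective. Vehicle was 50 mM sodium lactate buffer, pH 4.0, or 0.5% methyl cellulose suspension. Host weight change is reported as maximum treatment-related loss.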

COLO 205 [11] = assay: Difference in days for treated (T) and control (C) COLO 205 cell tumors to reach 750 mg in mice at 10 mg/kg peroral dose, days 14-28 administration; format: functional; conditions: route oral
In short: as §3

C6 [12] = assay: C6 cell growth in soft agar with continuous treatment; format: functional, cell-based, Rattus norvegicus; conditions: Rattus norvegicus, C6
In short: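 C6 rat glioma cells (F10 Ham's with 15% horse serum, 2.5% fetal calf serum) exposed 3 days to a concentration series, then plated in soft agar with compound still present at the same concentration; colonies stained and counted after two weeks. IC50; mean of two experiments, each in duplicate.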

Mus musculus [13] = assay: Net reduction in tumor burden between first and last treatments of PDGF-transfected fibroblast cells in mice at 15 mg/kg peroral dose, days 1-15 administration; format: functional; conditions: route oral
In short: as §1

C6 [14] = assay: Inhibition of C6 cell proliferation in sulforhodamine B assay; format: functional, cell-based, Rattus norvegicus; conditions: Rattus norvegicus, C6
In short: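 C6 rat glioma cells (F10 Ham's, 15% horse serum, 2.5% fetal calf serum) seeded and allowed 24 h to attach, then given serial 2-fold compound dilutions; 4 d at 37 °C, 5% CO2; growth read by sulforhodamine B staining. IC50; mean of two experiments, each in triplicate.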

HT-29 [15] = assay: Net reduction in tumor burden between first and last treatments of HT-29 cell tumors in mice at 10.2 mg/kg peroral dose, days 15-29 administration; format: functional; conditions: route oral
In short: as §1

NIH3T3 [16] = assay: Growth of NIH3T3 cell colonies in soft agar with discontinued treatment; format: functional, cell-based; conditions: Mus musculus
In short: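 PDGF-B-transfected NIH3T3 (NIH3T3/PDGF) cells exposed 3 days to a concentration series, washed free of inhibitor, plated in drug-free soft agar; colonies stained and counted after two weeks. IC50; mean of two experiments, each in duplicate.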

A-431 [17] = assay: Weight change of A431 cell tumor in mice at 20 mg/kg peroral dose, days 7-21 administration; format: functional; conditions: route oral
In short: as §2

Mus musculus [18] = assay: Difference in days for treated (T) and control (C) PDGF-transfected fibroblast tumors to reach 750 mg in mice at 15 mg/kg peroral dose, days 1-15 administration; format: functional; conditions: route oral
In short: as §3

COLO 205 [19] = assay: Weight change of COLO 205 tumor cells in mice at 10 mg/kg peroral dose, days 14-28 administration; format: functional; conditions: route oral
In short: as §2

NIH3T3/PDGF = assay: Weight change of NIH3T3/PDGF cell tumors in mice at 9.5 mg/kg peroral dose, days 1-15 administration; conditions: route oral
C6 [20] = assay: Difference in days for treated (T) and control (C) C6 glioma cell tumors to reach 750 mg in mice at 10 mg/kg peroral dose, days 1-15 administration; format: functional; conditions: route oral
In short: as §3

HT-29 [21] = assay: Difference in days for treated (T) and control (C) HT-29 cell tumors to reach 750 mg in mice at 10.2 mg/kg peroral dose, days 15-29 administration; format: functional; conditions: route oral
In short: as §3

Mus musculus [22] = assay: Difference in days for treated (T) and control (C) PDGF-transfected fibroblast tumors to reach 750 mg in mice at 9.5 mg/kg peroral dose, days 1-15 administration; conditions: route oral
SK-OV-3 [23] = assay: Weight change of SK-OV-3 cell tumors in mice at 20.3 mg/kg peroral dose, days 20-34 administration; format: functional; conditions: route oral
In short: as §4

SK-OV-3 [24] = assay: Net reduction in tumor burden between first and last treatments of SK-OV-3 cell tumors in mice at 20.3 mg/kg peroral dose, days 20-34 administration; format: functional; conditions: route oral
In short: as §1

MCF7 [25] = assay: Net reduction in tumor burden between first and last treatments of MCF-7 cell tumors in mice at 12 mg/kg peroral dose, days 1-15 administration; format: functional; conditions: route oral
In short: as §1

MCF7 [26] = assay: Difference in days for treated (T) and control (C) MCF-7 cell tumors to reach 750 mg in mice at 12 mg/kg peroral dose, days 1-15 administration; format: functional; conditions: route oral
In short: as §3

SK-OV-3 [27] = assay: Difference in days for treated (T) and control (C) SK-OV-3 cell tumors to reach 750 mg in mice at 20.3 mg/kg peroral dose, days 20-34 administration; format: functional; conditions: route oral
In short: as §3

HT-29 [28] = assay: Weight change of HT-29 tumor cells in mice at 10.2 mg/kg peroral dose, days 15-29 administration; format: functional; conditions: route oral
In short: as §2

MCF7 [29] = assay: Weight change of MCF-7 tumor cells in mice at 12 mg/kg peroral dose, days 1-15 administration; format: functional, organism-based; design: dose 12 mg/kg
In short: as §2

## CCN(CC)CCOc1ccc(Nc2ncc3cc(-c4c(Cl)cccc4Cl)c(=O)n(C)c3n2)cc1 [PD-0166285]
C6 glioma
  T-C: 0.3 days
A-431 [1]
  Net cell kill: -0.5 log10
COLO 205 [2]
  Net cell kill: -0.7 log10
Mus musculus [3]
  Net cell kill: -1.6 log10
C6 [4]
  Weight change: Weight gain
A-431 [5]
  T-C: 3.7 days
C6 [6]
  Net cell kill: -1 log10
C6 [7]
  Weight change: -0.1 g
NIH3T3 [8]
  IC50: 1.1 nM
C6 [9]
  Net cell kill: -0.8 log10
Mus musculus [10]
  Weight change: -0.4 g
COLO 205 [11]
  T-C: 0.6 days
C6 [12]
  IC50: 120 nM
Mus musculus [13]
  Net cell kill: -1.8 log10
C6 [14]
  IC50: 340 nM
HT-29 [15]
  Net cell kill: -0.2 log10
NIH3T3 [16]
  IC50: 10 nM
A-431 [17]
  Weight change: -3.1 g
Mus musculus [18]
  T-C: 2.2 days
COLO 205 [19]
  Weight change: -4 g
NIH3T3/PDGF
  Weight change: -4.1 g
C6 [20]
  T-C: 0.4 days
HT-29 [21]
  T-C: 9.6 days
Mus musculus [22]
  T-C: 3.3 days
SK-OV-3 [23]
  Weight change: -4 g
SK-OV-3 [24]
  Net cell kill: -0.1 log10
MCF7 [25]
  Net cell kill: -0.6 log10
MCF7 [26]
  T-C: 1.1 days
SK-OV-3 [27]
  T-C: 10.6 days
HT-29 [28]
  Weight change: 0 g
MCF7 [29]
  Weight change: Weight gain
